Results published in ChEMBL document CHEMBL3407377, “Synthesis and pharmacological evaluation of benzannulated derivatives as potent and selective sigma-1 protein ligands” (Eur J Med Chem, 2015).

Key:
[1] = Cytotoxicity against human SH-SY5Y cells assessed as cell viability after 72 hrs by MTT assay; format: cell-based
Method in brief: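 Human neuroblastoma SY5Y cells were exposed to a range of concentrations up to 100 μM. Viability was read by colorimetric MTT assay, and the IC50 was taken from it.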

[2] = biological target: Sigma non-opioid intracellular receptor 1 (Homo sapiens, UniProt Q99720); experiment: Displacement of [3H](+)Pentazocine from sigma 1 receptor in human Jurkat cells after 120 mins by liquid scintillation counting analysis; format: cell-based
Sigma non-opioid intracellular receptor 1, sequence (Q99720 whole entry): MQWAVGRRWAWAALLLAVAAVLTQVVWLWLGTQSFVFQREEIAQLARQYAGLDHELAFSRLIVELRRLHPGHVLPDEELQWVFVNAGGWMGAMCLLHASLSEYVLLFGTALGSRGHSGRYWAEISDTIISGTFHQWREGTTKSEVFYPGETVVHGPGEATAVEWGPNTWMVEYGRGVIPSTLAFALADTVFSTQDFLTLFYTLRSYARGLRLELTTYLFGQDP

[3] = Ratio of IC50 for human SY5Y cells to Ki for sigma 1 receptor in human Jurkat cells
Method in brief: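 Selectivity index was calculated as the SY5Y cytotoxicity IC50 divided by the S1R Ki. The IC50 came from a colorimetric MTT viability assay on human neuroblastoma SY5Y cells dosed up to 100 μM. The Ki came from [3H](+)-pentazocine competition binding on Jurkat cell membranes.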

[4] = test system: Jurkat; experiment: Selectivity ratio of Ki for sigma2 receptor in human Jurkat cells to Ki for sigma1 receptor human Jurkat cells; format: cell-based
Method in brief: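 Both affinities came from radioligand competition on Jurkat cell membranes. S1R used [3H](+)-pentazocine. S2R used [3H]-DTG with excess unlabelled (+)-pentazocine. Ki values were derived from IC50s, and the ratio was calculated as Ki(S2R)/Ki(S1R).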

Row | SMILES | IC50 [1] [µM] | Ki [2] [µM] | Ratio [3] | Ratio Ki [4]
1 | O=C1COc2ccc(Br)cc2N1CCCN1Cc2ccccc2C1 | > 100 | > 0.1 |  | 
2 | CN(CCCn1c(=O)oc2cc(Br)ccc21)Cc1ccccc1 | 58.8 | 0.0009 | 63291 | 37
3 | Cn1c(=O)n(CCCN2Cc3ccccc3C2)c2ccccc21 | > 100 | > 0.1 |  | 
4 | CN(CCCn1c(=O)oc2ccccc21)Cc1ccccc1 | > 100 | > 0.1 |  | 
5 | CN(CCCN1C(=O)COc2ccc(Br)cc21)Cc1ccccc1 | 13.4 | > 0.1 |  | 
6 | O=c1sc2ccccc2n1CCCN1Cc2ccccc2C1 | > 100 | 0.0303 | >3000 | 
7 | O=c1sc2cc(Br)ccc2n1CCCN1Cc2ccccc2C1 | 31.4 | 0.0057 | 5471 | 
8 | O=c1oc2ccccc2n1CCCN1Cc2ccccc2C1 | > 100 | > 0.1 |  | 
9 | O=c1oc2cc(Br)ccc2n1CCCN1Cc2ccccc2C1 | > 100 | > 0.1 |  | 
10 | CN(CCCn1c(=O)sc2cc(Br)ccc21)Cc1ccccc1 | 13.2 | 0.0006 | 23250 | 48
11 | CN(CCCn1c(=O)oc2ccc(Br)cc21)Cc1ccccc1 | 14.2 | 0.0012 | 11463 | 13
12 | Cc1nc2ccccc2n1CCCN(C)Cc1ccccc1 | 50.2 | > 0.1 |  | 
13 | CN(CCCn1c(=O)n(C)c2ccccc21)Cc1ccccc1 | 73.8 | > 0.1 |  | 
14 | O=C1[C@@H]2Cc3ccccc3CN2C(=O)N1CCCN1Cc2ccccc2C1 |  | 0.0053 |  | 78
15 | CN(CCCN1C(=O)CSc2ccc(Br)cc21)Cc1ccccc1 | 18.7 | 0.0022 | 8631 | 22
16 | CN(CCCn1c(=O)sc2ccc(Br)cc21)Cc1ccccc1 | 26.5 | 0.0031 | 8417 | 35
17 | CN(CCCn1c(=O)sc2ccccc21)Cc1ccccc1 | 10 | 0.0103 | 973 | 
18 | CN(CCCn1c(=O)sc2ccc(Cl)cc21)Cc1ccccc1 | 9.9 | 0.0047 | 2124 | 35
19 | CN(CCCn1c(=O)oc2ccc(Cl)cc21)Cc1ccccc1 | > 100 | 0.0064 | 15500 | 16
20 | CN(CCCN1C(=O)[C@@H]2Cc3ccccc3CN2C1=O)Cc1ccccc1 | > 100 |  |  | 
